Broadly, the IC50 is the concentration that gives 50% inhibition. A lower IC50 goes with greater potency in that assay.

Our source for the IC50 values is BindingDB's records for doi:10.1021/jm030003x (University of Alabama At Birmingham, 2003).

In the assay the target is T1, NH(3)-dependent NAD(+) synthetase (Bacillus subtilis (strain 168), UniProt P08164).
T1 sequence (P08164 whole entry): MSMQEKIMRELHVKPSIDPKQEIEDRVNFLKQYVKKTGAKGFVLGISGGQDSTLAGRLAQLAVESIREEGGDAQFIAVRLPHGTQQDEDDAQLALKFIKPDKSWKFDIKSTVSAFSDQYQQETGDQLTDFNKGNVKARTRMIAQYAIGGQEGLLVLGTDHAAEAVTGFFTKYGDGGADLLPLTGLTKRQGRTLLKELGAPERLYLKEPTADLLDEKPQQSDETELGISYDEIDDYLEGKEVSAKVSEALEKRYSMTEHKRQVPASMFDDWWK
The experiment in a line: Inhibitory activity against Bacillus subtilis NAD synthetase. The procedure, abridged: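 Purified recombinant B. subtilis NAD synthetase, 2.0 µg/mL. Coupled assay: the NAD formed is converted to NADH by yeast alcohol dehydrogenase (40 µg/mL) with 1% EtOH. Buffer is 58.5 mM HEPES pH 8.5 with NH4Cl, KCl, MgCl2, 0.1 mM NaAD, 0.2 mM ATP, 0.3% BOG and 2.5% DMSO. ATP starts the reaction, which runs 10 min and is stopped with guanidine·HCl. Read A340 and fluorescence 460 nm minus pre-ATP background. IC50 from % inhibition at six concentrations.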

SMILES strings stand for the structures.

`CN[C@@H]1[C@@H](O)[C@@H](O[C@@H]2[C@@H](O)[C@H](O[C@H]3O[C@H]([C@@H](C)NC)CC[C@H]3N)[C@@H](N)C[C@H]2N)OC[C@]1(C)O` [GENTAMICIN] yielded an IC50 greater than 1000 nM.
